# In ChEMBL document CHEMBL4689842, “EUbOPEN Chemogenomics Library wave 1” (2021):
# System: Fibroblast
# Assay: Multiplex assay against human fibroblast
# Format: toxicity, cell-based
# Outline: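 Compound was added to live cells that had been stained at seeding with Hoechst33342, BioTracker Green Microtubule Cytoskeleton Dye, MitoTracker Red and Annexin V Alexa Fluor 680, and imaging followed on a CQ1 microscope at 37°C and 5% CO2. CellPathfinder machine-learning gating divided cells into Hoechst high-intensity objects or normal cells, normal cells into healthy, pyknosed or fragmented nuclei, and pyknosed cells into mitotic or apoptotic. Tubulin, mitochondrial-mass and membrane-permeability phenotypes are per cents of healthy-nucleus cells.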
# [1] = 12 h, 1 µM, compound concentration 1 uM, replicate 1
# [2] = 12 h, 1 µM, compound concentration 1 uM, replicate 2
# [3] = 12 h, 10 µM, compound concentration 10 uM, replicate 1
# [4] = 12 h, 10 µM, compound concentration 10 uM, replicate 2
# [5] = 24 h, 1 µM, compound concentration 1 uM, replicate 1
# [6] = 24 h, 1 µM, compound concentration 1 uM, replicate 2
# [7] = 24 h, 10 µM, compound concentration 10 uM, replicate 1
# [8] = 24 h, 10 µM, compound concentration 10 uM, replicate 2
# [9] = 48 h, 1 µM, compound concentration 1 uM, replicate 1
# [10] = 48 h, 1 µM, compound concentration 1 uM, replicate 2
# [11] = 48 h, 10 µM, compound concentration 10 uM, replicate 1
# [12] = 48 h, 10 µM, compound concentration 10 uM, replicate 2
smiles,measurement,setting,value
CCc1nn(CCCN2CCN(c3cccc(Cl)c3)CC2)c(=O)n1CCOc1ccccc1.Cl [NEFAZODONE HYDROCHLORIDE],Population Apoptotic (%),[1],60%
same,Population Fragmented Nuclei (%),[1],16%
same,Population Healthy Nuclei (%),[1],47%
same,Population Hoechst High Intensity Objects (%),[1],13%
same,Population Membrane Permeable-Phenotype (%),[1],31%
same,Population Mitochondria Different-Phenotype (%),[1],10%
same,Population Mitotic Cells (%),[1],40%
same,Population Normal (%),[1],86%
same,Population Pyknosed Nuclei (%),[1],35%
same,Population Tubulin-Different-Phenotype (%),[1],75%
same,Total Cell Count,[1],176
same,Population Apoptotic (%),[2],0%
same,Population Fragmented Nuclei (%),[2],8%
same,Population Healthy Nuclei (%),[2],89%
same,Population Hoechst High Intensity Objects (%),[2],6%
same,Population Membrane Permeable-Phenotype (%),[2],3%
same,Population Mitochondria Different-Phenotype (%),[2],9%
same,Population Mitotic Cells (%),[2],100%
same,Population Normal (%),[2],93%
same,Population Pyknosed Nuclei (%),[2],1%
same,Population Tubulin-Different-Phenotype (%),[2],29%
same,Total Cell Count,[2],68
same,Population Apoptotic (%),[3],81%
same,Population Fragmented Nuclei (%),[3],24%
same,Population Healthy Nuclei (%),[3],45%
same,Population Hoechst High Intensity Objects (%),[3],10%
same,Population Membrane Permeable-Phenotype (%),[3],1%
same,Population Mitochondria Different-Phenotype (%),[3],84%
same,Population Mitotic Cells (%),[3],18%
same,Population Normal (%),[3],89%
same,Population Pyknosed Nuclei (%),[3],30%
same,Population Tubulin-Different-Phenotype (%),[3],96%
same,Total Cell Count,[3],157
same,Population Apoptotic (%),[4],69%
same,Population Fragmented Nuclei (%),[4],9%
same,Population Healthy Nuclei (%),[4],69%
same,Population Hoechst High Intensity Objects (%),[4],3%
same,Population Membrane Permeable-Phenotype (%),[4],60%
same,Population Mitochondria Different-Phenotype (%),[4],97%
same,Population Mitotic Cells (%),[4],30%
same,Population Normal (%),[4],96%
same,Population Pyknosed Nuclei (%),[4],20%
same,Population Tubulin-Different-Phenotype (%),[4],97%
same,Total Cell Count,[4],61
same,Population Apoptotic (%),[5],52%
same,Population Fragmented Nuclei (%),[5],20%
same,Population Healthy Nuclei (%),[5],57%
same,Population Hoechst High Intensity Objects (%),[5],14%
same,Population Membrane Permeable-Phenotype (%),[5],16%
same,Population Mitochondria Different-Phenotype (%),[5],17%
same,Population Mitotic Cells (%),[5],47%
same,Population Normal (%),[5],85%
same,Population Pyknosed Nuclei (%),[5],22%
same,Population Tubulin-Different-Phenotype (%),[5],68%
same,Total Cell Count,[5],175
same,Population Apoptotic (%),[6],50%
same,Population Fragmented Nuclei (%),[6],8%
same,Population Healthy Nuclei (%),[6],85%
same,Population Hoechst High Intensity Objects (%),[6],2%
same,Population Membrane Permeable-Phenotype (%),[6],1%
same,Population Mitochondria Different-Phenotype (%),[6],15%
same,Population Mitotic Cells (%),[6],50%
same,Population Normal (%),[6],97%
same,Population Pyknosed Nuclei (%),[6],5%
same,Population Tubulin-Different-Phenotype (%),[6],33%
same,Total Cell Count,[6],71
same,Population Apoptotic (%),[7],80%
same,Population Fragmented Nuclei (%),[7],23%
same,Population Healthy Nuclei (%),[7],58%
same,Population Hoechst High Intensity Objects (%),[7],22%
same,Population Membrane Permeable-Phenotype (%),[7],3%
same,Population Mitochondria Different-Phenotype (%),[7],86%
same,Population Mitotic Cells (%),[7],20%
same,Population Normal (%),[7],77%
same,Population Pyknosed Nuclei (%),[7],18%
same,Population Tubulin-Different-Phenotype (%),[7],100%
same,Total Cell Count,[7],177
same,Population Fragmented Nuclei (%),[8],22%
same,Population Healthy Nuclei (%),[8],56%
same,Population Hoechst High Intensity Objects (%),[8],1%
same,Population Membrane Permeable-Phenotype (%),[8],80%
same,Population Mitochondria Different-Phenotype (%),[8],100%
same,Population Normal (%),[8],98%
same,Population Pyknosed Nuclei (%),[8],20%
same,Total Cell Count,[8],72
same,Population Apoptotic (%),[9],43%
same,Population Fragmented Nuclei (%),[9],30%
same,Population Healthy Nuclei (%),[9],58%
same,Population Hoechst High Intensity Objects (%),[9],19%
same,Population Membrane Permeable-Phenotype (%),[9],19%
same,Population Mitochondria Different-Phenotype (%),[9],5%
same,Population Mitotic Cells (%),[9],56%
same,Population Normal (%),[9],80%
same,Population Pyknosed Nuclei (%),[9],11%
same,Population Tubulin-Different-Phenotype (%),[9],51%
same,Total Cell Count,[9],178
same,Population Apoptotic (%),[10],50%
same,Population Healthy Nuclei (%),[10],67%
same,Population Hoechst High Intensity Objects (%),[10],13%
same,Population Membrane Permeable-Phenotype (%),[10],6%
same,Population Mitochondria Different-Phenotype (%),[10],14%
same,Population Mitotic Cells (%),[10],50%
same,Population Normal (%),[10],86%
same,Population Pyknosed Nuclei (%),[10],1%
same,Population Tubulin-Different-Phenotype (%),[10],71%
same,Total Cell Count,[10],127
same,Population Apoptotic (%),[11],85%
same,Population Fragmented Nuclei (%),[11],40%
same,Population Healthy Nuclei (%),[11],55%
same,Population Hoechst High Intensity Objects (%),[11],34%
same,Population Membrane Permeable-Phenotype (%),[11],1%
same,Population Mitochondria Different-Phenotype (%),[11],62%
same,Population Mitotic Cells (%),[11],14%
same,Population Normal (%),[11],65%
same,Population Pyknosed Nuclei (%),[11],4%
same,Population Tubulin-Different-Phenotype (%),[11],96%
same,Total Cell Count,[11],257
same,Population Apoptotic (%),[12],50%
same,Population Fragmented Nuclei (%),[12],43%
same,Population Healthy Nuclei (%),[12],54%
same,Population Hoechst High Intensity Objects (%),[12],25%
same,Population Membrane Permeable-Phenotype (%),[12],2%
same,Population Mitochondria Different-Phenotype (%),[12],59%
same,Population Mitotic Cells (%),[12],50%
same,Population Normal (%),[12],75%
same,Population Pyknosed Nuclei (%),[12],2%
same,Population Tubulin-Different-Phenotype (%),[12],95%
same,Total Cell Count,[12],232
